Reference: ChEMBL document CHEMBL3232766, “Discovery of lead compounds targeting the bacterial sliding clamp using a fragment-based approach” (J Med Chem, 2014)
In brackets after ≈: the same amount, converted by molar mass. Activity calls are given as the source filed them. The calls are words filed in the database; no cut-off is given here.

Assays:
[1] = Inhibition of Escherichia coli DNA polymerase 3 beta assessed as inhibition of 5-carboxyfluorescein-QLDLF binding by fluorescence polarization-based competition assay
Outline: (§1)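 Competition fluorescence polarization with E. coli sliding clamp and tracer 5-carboxyfluorescein-QLDLF (Kd 70 nM). Inhibition of tracer binding plotted against inhibitor concentration. IC50 converted to Ki using the Kenakin correction for ligand depletion.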

Escherichia coli [2] = test: Inhibition of Escherichia coli DNA polymerase 3 beta assessed as inhibition of M13 ssDNA replication at 500 to 1000 uM after 60 mins by agarose gel electrophoresis-UV transilluminator analysis in presence of polymerase 3 alpha and reconstituted clamp loader complex gamm3-delta-delta'
Outline: (§2)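 Reconstituted replication of 3 nM RNA-primed M13 ssDNA in 20 mM Tris-HCl pH 7.6, 10 mM MgCl2, 0.8 mM ATP, 8.4 mM DTT, 0.6 mM each dNTP, 120 mM NaCl, with 211 nM Pol III α, 700 nM SSB tetramer, 210 nM β dimer, 42 nM γ3δδ′. Compounds added at 0 °C, final 3.4% DMSO. Run 60 min at 30 °C, quenched with EDTA/SDS, products resolved on 0.7% agarose, SYBR Gold stained, viewed by UV.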

[3] = Distribution coefficient, log D of the compound at pH 7.2; format: physicochemical; settings: octanol/water
Escherichia coli [4] = test: Antibacterial activity against Escherichia coli DH5[alpha] after 24 hrs by broth microdilution method; format: functional
Outline: (§3)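 CLSI broth microdilution in cation-adjusted Mueller Hinton II broth. Overnight cultures diluted to 5 × 10⁴ CFU/mL. Compounds from 100 mM DMSO stocks, serially 2-fold diluted. OD read at 595 nm before and after 24 h at 37 °C. MIC taken as lowest concentration with background-subtracted OD <0.1. Controls: medium blank, DMSO vehicle, antibiotic.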

Acinetobacter baylyi = test: Antibacterial activity against Acinetobacter baylyi ADP1 after 24 hrs by broth microdilution method; format: functional; settings: ADP1, 24 h; outline: as §3
Bacillus subtilis = test: Antibacterial activity against Bacillus subtilis SU5 after 24 hrs by broth microdilution method; format: functional; settings: SU5, 24 h; outline: as §3
Staphylococcus aureus = test: Antibacterial activity against Staphylococcus aureus NCTC 8325 after 24 hrs by broth microdilution method; format: functional; settings: NCTC 8325, 24 h; outline: as §3
Escherichia coli [5] = test: Inhibition of Escherichia coli DNA polymerase 3 beta assessed as inhibition of 5-carboxyfluorescein-QLDLF binding at <1 mM by fluorescence polarization-based competition assay; outline: as §1
Escherichia coli [6] = test: Inhibition of Escherichia coli DNA polymerase 3 beta assessed as inhibition of M13 ssDNA replication at 250 uM after 60 mins by agarose gel electrophoresis-UV transilluminator analysis in presence of polymerase 3 alpha and reconstituted clamp loader complex gamm3-delta-delta'; outline: as §2

SMILES	IC50 [1] [µM]	inhibition (Escherichia coli [2])	logD [3]	MIC (Escherichia coli [4]) [µM]	MIC (Acinetobacter baylyi) [µM]	MIC (Bacillus subtilis) [µM]	MIC (Staphylococcus aureus) [µM]	logD ([3]; read-out: logD)	inhibition (Escherichia coli [5])	inhibition (Escherichia coli [6])	Ki [1] [µM]
Clc1ccc2c(c1)c1ccccc1n2CC1CO1 (centres undefined)	358	Active	4.93								199
O=[N+]([O-])c1ccc2[nH]ccc2c1									inactive		
NC(=O)c1ccc(F)c(F)c1									inactive		
O=C1Nc2ccc(Cl)cc2C1=O									inactive		
O=C(O)c1ccc(-c2ccc(F)cc2)cc1	504	Active		2500 (≈ 541 µg/mL)	5000 (≈ 1080 µg/mL)	2500 (≈ 541 µg/mL)	5000 (≈ 1080 µg/mL)	-3.17			280
O=[N+]([O-])c1ccc2cn[nH]c2c1									inactive		

Now from value to compound, other results behind:

IC50 [1] [µM]	inhibition (Escherichia coli [2])	logD [3]	MIC (Escherichia coli [4]) [µM]	MIC (Acinetobacter baylyi) [µM]	MIC (Bacillus subtilis) [µM]	MIC (Staphylococcus aureus) [µM]	logD ([3]; read-out: logD)	inhibition (Escherichia coli [5])	inhibition (Escherichia coli [6])	SMILES	Ki [1] [µM]
899			78 (≈ 21.7 µg/mL)	156 (≈ 43.3 µg/mL)	78 (≈ 21.7 µg/mL)	78 (≈ 21.7 µg/mL)	4.44			CCOC(=O)[C@@H]1CCCc2c1[nH]c1ccc(Cl)cc21	499
115			313 (≈ 78.2 µg/mL)	313 (≈ 78.2 µg/mL)	156 (≈ 39 µg/mL)	156 (≈ 39 µg/mL)	0.36		Active	O=C(O)[C@@H]1CCCc2c1[nH]c1ccc(Cl)cc21	64
> 1000			156 (≈ 41.1 µg/mL)	78 (≈ 20.6 µg/mL)	78 (≈ 20.6 µg/mL)	156 (≈ 41.1 µg/mL)				COC(=O)[C@@H]1CCCc2c1[nH]c1ccc(Cl)cc21	
389	Active		2500 (≈ 624 µg/mL)	5000 (≈ 1250 µg/mL)	2500 (≈ 624 µg/mL)	2500 (≈ 624 µg/mL)	-0.48			O=C(O)c1cc2[nH]c3c(c2cc1Cl)CCCC3	216
